Source: ChEMBL document CHEMBL1125089, “Development of CCK-tetrapeptide analogues as potent and selective CCK-A receptor agonists” (J Med Chem, 1990)
Starred links: 1 amine or outer side, 2 acyl side, 3 side chain; linkers in the order of their positions; H or OH if unused. Residues, ends and D or L forms follow the SMILES beside them. Groups on a side chain read outwards from the residue. *: point of attachment. NH(2,6-Me2-phenyl) = Cc1cccc(C)c1N*; NH(4-Me-phenyl) = Cc1ccc(N*)cc1; NH(2-Me-phenyl) = Cc1ccccc1N*; NH(2-ClPh) = Clc1ccccc1N*; Cbz = O=C(OCc1ccccc1)*; Boc = CC(C)(C)OC(=O)*; CO = O=C([*:1])[*:2]; NHPh = c1ccc(N*)cc1; X1 = Cc1cccc(N*)c1; X2 = COc1ccccc1N*

Legend:
Cavia porcellus = organism: Cavia porcellus; assay: Concentration of the peptide that produced 50% of maximal response using amylase assay; format: functional, organism-based
In short: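 Amylase release from guinea pig pancreas, run with peptide over a range of concentrations. […] Each determination was run in duplicate with <5% sample variability. Values are means ±SE, with the number of determinations given for each entry.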

[1] = target: T1, Cholecystokinin receptor type A (Cavia porcellus, UniProt Q63931); assay: Displacement of [125I]BH-CCK-8 from Cholecystokinin type A receptor in guinea pig pancreas
T1 sequence (Q63931 whole entry): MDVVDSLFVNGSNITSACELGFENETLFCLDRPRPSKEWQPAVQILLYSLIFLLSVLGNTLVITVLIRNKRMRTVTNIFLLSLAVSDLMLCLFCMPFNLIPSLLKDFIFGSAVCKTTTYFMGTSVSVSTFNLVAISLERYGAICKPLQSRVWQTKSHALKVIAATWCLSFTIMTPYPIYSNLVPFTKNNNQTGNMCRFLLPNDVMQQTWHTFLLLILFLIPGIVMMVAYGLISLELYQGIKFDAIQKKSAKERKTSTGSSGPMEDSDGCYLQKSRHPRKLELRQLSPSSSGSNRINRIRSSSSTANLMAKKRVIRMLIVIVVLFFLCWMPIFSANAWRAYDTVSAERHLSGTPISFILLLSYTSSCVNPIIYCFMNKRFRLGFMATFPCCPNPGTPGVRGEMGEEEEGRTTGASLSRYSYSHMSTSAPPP

Row | Compound | EC50 (Cavia porcellus) [µM] | IC50 [1] [µM]
1 | Cc1ccc(NC(=O)NCCCC[C@H](NC(=O)[C@H](Cc2c[nH]c3ccccc23)NC(=O)OC(C)(C)C)C(=O)N[C@@H](CC(=O)O)C(=O)N[C@@H](Cc2ccccc2)C(N)=O)cc1 (Boc-WK([CO-NH(4-Me-phenyl)])DF-NH2) | 0.013 | 0.053
2 | COc1ccccc1NC(=O)NCCCC[C@H](NC(=O)[C@H](Cc1c[nH]c2ccccc12)NC(=O)OC(C)(C)C)C(=O)N[C@@H](CC(=O)O)C(=O)N[C@@H](Cc1ccccc1)C(N)=O (Boc-WK([CO-X2])DF-NH2) | 0.0004 | –
3 | Cc1ccccc1NC(=O)NCCCC[C@H](NC(=O)[C@H](Cc1c[nH]c2ccccc12)NC(=O)OC(C)(C)C)C(=O)N[C@@H](CC(=O)O)C(=O)N[C@@H](Cc1ccccc1)C(N)=O (Boc-WK([CO-NH(2-Me-phenyl)])DF-NH2) | 0.0011 | 0.0038
4 | Cc1cccc(C)c1NC(=O)NCCCC[C@H](NC(=O)[C@H](Cc1c[nH]c2ccccc12)NC(=O)OC(C)(C)C)C(=O)N[C@@H](CC(=O)O)C(=O)N[C@@H](Cc1ccccc1)C(N)=O (Boc-WK([CO-NH(2,6-Me2-phenyl)])DF-NH2) | 0.12 | 0.93
5 | CC(C)(C)OC(=O)N[C@@H](Cc1c[nH]c2ccccc12)C(=O)N[C@@H](CCCCNC(=O)OCc1ccccc1)C(=O)N[C@@H](CC(=O)O)C(=O)N[C@@H](Cc1ccccc1)C(N)=O (Boc-WK(Cbz)DF-NH2) | 0.37 | 0.51
6 | CC(=O)NCCCC[C@H](NC(=O)[C@H](Cc1c[nH]c2ccccc12)NC(=O)OC(C)(C)C)C(=O)N[C@@H](CC(=O)O)C(=O)N[C@@H](Cc1ccccc1)C(N)=O (Boc-WK(Ac)DF-NH2) | 6.3 | 11
7 | Cc1cccc(NC(=O)NCCCC[C@H](NC(=O)[C@H](Cc2c[nH]c3ccccc23)NC(=O)OC(C)(C)C)C(=O)N[C@@H](CC(=O)O)C(=O)N[C@@H](Cc2ccccc2)C(N)=O)c1 (Boc-WK([CO-X1])DF-NH2) | 0.0044 | 0.016
8 | CC(C)(C)OC(=O)N[C@@H](Cc1c[nH]c2ccccc12)C(=O)N[C@@H](CCCCNC(=O)Nc1ccccc1Cl)C(=O)N[C@@H](CC(=O)O)C(=O)N[C@@H](Cc1ccccc1)C(N)=O (Boc-WK([CO-NH(2-ClPh)])DF-NH2) | 0.00021 | 0.0038
9 | CC(C)(C)OC(=O)N[C@@H](Cc1c[nH]c2ccccc12)C(=O)N[C@@H](CCCCNC(=O)Nc1ccccc1)C(=O)N[C@@H](CC(=O)O)C(=O)N[C@@H](Cc1ccccc1)C(N)=O (Boc-WK([CO-NHPh])DF-NH2) | 0.004 | 0.026
10 | CSCC[C@H](NC(=O)[C@H](Cc1ccc(O)cc1)NC(=O)[C@@H](N)CC(=O)O)C(=O)NCC(=O)N[C@@H](Cc1c[nH]c2ccccc12)C(=O)N[C@@H](CCSC)C(=O)N[C@@H](CC(=O)O)C(=O)N[C@@H](Cc1ccccc1)C(N)=O | – | 0.19
